# Assay results reported in ChEMBL document CHEMBL5303300, “EUbOPEN Chemogenomics Library - Multiplex” (2023).
# “And” between values parts separate entries of the source, which are not always exact repeats. Equal values may be shown once.
# Test system: HEK-293T
# Experiment: Multiplex assay against HEK293T
# Type: toxicity, cell-based
# Conditions: human, number of replicates 2
# Method in brief: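 On a CQ1 microscope at 37°C and 5% CO2, live cells were imaged after compound addition. They had been stained at seeding with Hoechst33342, BioTracker Green Microtubule Cytoskeleton Dye, MitoTracker Red and Annexin V Alexa Fluor 680. CellPathfinder machine-learning gating assigned cells to Hoechst high-intensity objects or normal cells, normal cells to healthy, pyknosed or fragmented nuclei, and pyknosed cells to mitotic or apoptotic. Tubulin, mitochondrial-mass and membrane-permeability phenotypes are per cents of healthy-nucleus cells.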
# [1] = 12 h, 1 µM, compound concentration 1 uM
# [2] = 12 h, 10 µM, compound concentration 10 uM
# [3] = 24 h, 1 µM, compound concentration 1 uM
# [4] = 24 h, 10 µM, compound concentration 10 uM
# [5] = 48 h, 1 µM, compound concentration 1 uM
# [6] = 48 h, 10 µM, compound concentration 10 uM
structure (smiles),measurement,setting,value
Cc1cc(NC(=O)c2cccc(NC(=O)/C=C/CN(C)C)c2)ccc1Nc1nccc(-c2cccnc2)n1,Population Apoptotic (%),[1],41% and 60%
same,Population Fragmented Nuclei (%),[1],3%
same,Population Healthy Nuclei (%),[1],87%
same,Population Hoechst High Intensity Objects (%),[1],11% and 10%
same,Population Membrane Permeable-Phenotype (%),[1],4% and 2%
same,Population Mitochondria Different-Phenotype (%),[1],40% and 30%
same,Population Mitotic Cells (%),[1],58% and 40%
same,Population Normal (%),[1],88% and 89%
same,Population Pyknosed Nuclei (%),[1],9%
same,Population Tubulin-Different-Phenotype (%),[1],93% and 92%
same,Total Cell Count,[1],450 and 477
same,Population Apoptotic (%),[2],63% and 71%
same,Population Fragmented Nuclei (%),[2],1% and 3%
same,Population Healthy Nuclei (%),[2],85% and 87%
same,Population Hoechst High Intensity Objects (%),[2],8% and 11%
same,Population Membrane Permeable-Phenotype (%),[2],2% and 1%
same,Population Mitochondria Different-Phenotype (%),[2],35% and 50%
same,Population Mitotic Cells (%),[2],36% and 28%
same,Population Normal (%),[2],91% and 88%
same,Population Pyknosed Nuclei (%),[2],12% and 9%
same,Population Tubulin-Different-Phenotype (%),[2],95% and 97%
same,Total Cell Count,[2],393 and 436
same,Population Apoptotic (%),[3],62% and 53%
same,Population Fragmented Nuclei (%),[3],5%
same,Population Healthy Nuclei (%),[3],82% and 81%
same,Population Hoechst High Intensity Objects (%),[3],11% and 10%
same,Population Membrane Permeable-Phenotype (%),[3],2%
same,Population Mitochondria Different-Phenotype (%),[3],36% and 28%
same,Population Mitotic Cells (%),[3],37% and 46%
same,Population Normal (%),[3],88% and 89%
same,Population Pyknosed Nuclei (%),[3],12%
same,Population Tubulin-Different-Phenotype (%),[3],92% and 90%
same,Total Cell Count,[3],510 and 551
same,Population Apoptotic (%),[4],76% and 74%
same,Population Fragmented Nuclei (%),[4],2% and 5%
same,Population Healthy Nuclei (%),[4],87% and 77%
same,Population Hoechst High Intensity Objects (%),[4],19% and 14%
same,Population Membrane Permeable-Phenotype (%),[4],0% and 1%
same,Population Mitochondria Different-Phenotype (%),[4],79% and 60%
same,Population Mitotic Cells (%),[4],23% and 25%
same,Population Normal (%),[4],80% and 85%
same,Population Pyknosed Nuclei (%),[4],10% and 17%
same,Population Tubulin-Different-Phenotype (%),[4],99% and 96%
same,Total Cell Count,[4],367 and 377
same,Population Apoptotic (%),[5],66% and 70%
same,Population Fragmented Nuclei (%),[5],10% and 12%
same,Population Healthy Nuclei (%),[5],77% and 76%
same,Population Hoechst High Intensity Objects (%),[5],11% and 12%
same,Population Membrane Permeable-Phenotype (%),[5],5% and 7%
same,Population Mitochondria Different-Phenotype (%),[5],10% and 11%
same,Population Mitotic Cells (%),[5],33% and 29%
same,Population Normal (%),[5],88% and 87%
same,Population Pyknosed Nuclei (%),[5],11%
same,Population Tubulin-Different-Phenotype (%),[5],83% and 80%
same,Total Cell Count,[5],671 and 800
same,Population Apoptotic (%),[6],74% and 73%
same,Population Fragmented Nuclei (%),[6],6%
same,Population Healthy Nuclei (%),[6],43% and 40%
same,Population Hoechst High Intensity Objects (%),[6],27% and 19%
same,Population Membrane Permeable-Phenotype (%),[6],12% and 9%
same,Population Mitochondria Different-Phenotype (%),[6],61%
same,Population Mitotic Cells (%),[6],25% and 26%
same,Population Normal (%),[6],72% and 80%
same,Population Pyknosed Nuclei (%),[6],50% and 52%
same,Population Tubulin-Different-Phenotype (%),[6],74% and 70%
same,Total Cell Count,[6],368 and 375
C[C@H](N)Cn1ccc2cc(F)c(Cl)cc21.O=C(O)/C=C/C(=O)O,Population Apoptotic (%),[1],38% and 46%
same,Population Fragmented Nuclei (%),[1],3% and 2%
same,Population Healthy Nuclei (%),[1],82% and 85%
same,Population Hoechst High Intensity Objects (%),[1],8%
same,Population Membrane Permeable-Phenotype (%),[1],1%
same,Population Mitochondria Different-Phenotype (%),[1],17% and 15%
same,Population Mitotic Cells (%),[1],61% and 53%
same,Population Normal (%),[1],91%
same,Population Pyknosed Nuclei (%),[1],14% and 11%
same,Population Tubulin-Different-Phenotype (%),[1],59% and 53%
same,Total Cell Count,[1],737 and 645
same,Population Apoptotic (%),[2],58% and 55%
same,Population Fragmented Nuclei (%),[2],4% and 5%
same,Population Healthy Nuclei (%),[2],83% and 79%
same,Population Hoechst High Intensity Objects (%),[2],8% and 9%
same,Population Membrane Permeable-Phenotype (%),[2],5% and 1%
same,Population Mitochondria Different-Phenotype (%),[2],28% and 20%
same,Population Mitotic Cells (%),[2],41% and 44%
same,Population Normal (%),[2],91% and 90%
same,Population Pyknosed Nuclei (%),[2],12% and 14%
same,Population Tubulin-Different-Phenotype (%),[2],81% and 72%
same,Total Cell Count,[2],443 and 563
same,Population Apoptotic (%),[3],52% and 57%
same,Population Fragmented Nuclei (%),[3],10% and 6%
same,Population Healthy Nuclei (%),[3],77% and 82%
same,Population Hoechst High Intensity Objects (%),[3],7%
same,Population Membrane Permeable-Phenotype (%),[3],1% and 2%
same,Population Mitochondria Different-Phenotype (%),[3],6% and 4%
same,Population Mitotic Cells (%),[3],47% and 42%
same,Population Normal (%),[3],92%
same,Population Pyknosed Nuclei (%),[3],12% and 10%
same,Population Tubulin-Different-Phenotype (%),[3],32% and 28%
same,Total Cell Count,[3],1141 and 1024
same,Population Apoptotic (%),[4],63% and 59%
same,Population Fragmented Nuclei (%),[4],8% and 7%
same,Population Healthy Nuclei (%),[4],83% and 84%
same,Population Hoechst High Intensity Objects (%),[4],9% and 11%
same,Population Membrane Permeable-Phenotype (%),[4],2% and 3%
same,Population Mitochondria Different-Phenotype (%),[4],16% and 8%
same,Population Mitotic Cells (%),[4],36% and 40%
same,Population Normal (%),[4],90% and 88%
same,Population Pyknosed Nuclei (%),[4],7% and 8%
same,Population Tubulin-Different-Phenotype (%),[4],72% and 40%
same,Total Cell Count,[4],634 and 884
same,Population Apoptotic (%),[5],18% and 17%
same,Population Fragmented Nuclei (%),[5],17% and 11%
same,Population Healthy Nuclei (%),[5],80% and 85%
same,Population Hoechst High Intensity Objects (%),[5],9%
same,Population Membrane Permeable-Phenotype (%),[5],5% and 3%
same,Population Mitochondria Different-Phenotype (%),[5],0%
same,Population Mitotic Cells (%),[5],81% and 82%
same,Population Normal (%),[5],90%
same,Population Pyknosed Nuclei (%),[5],2%
same,Population Tubulin-Different-Phenotype (%),[5],14% and 11%
same,Total Cell Count,[5],2886 and 2112
same,Population Apoptotic (%),[6],40% and 17%
same,Population Fragmented Nuclei (%),[6],15% and 12%
same,Population Healthy Nuclei (%),[6],80% and 84%
same,Population Hoechst High Intensity Objects (%),[6],11% and 7%
same,Population Membrane Permeable-Phenotype (%),[6],8% and 4%
same,Population Mitochondria Different-Phenotype (%),[6],1%
same,Population Mitotic Cells (%),[6],59% and 82%
same,Population Normal (%),[6],88% and 92%
same,Population Pyknosed Nuclei (%),[6],3%
same,Population Tubulin-Different-Phenotype (%),[6],36% and 20%
same,Total Cell Count,[6],1535 and 2025
COCCNC1CCC(Nc2cc(-c3csc(NCC4(C#N)CCOCC4)n3)c(Cl)cn2)CC1 (configuration not stated),Population Apoptotic (%),[1],38% and 65%
same,Population Fragmented Nuclei (%),[1],4% and 2%
same,Population Healthy Nuclei (%),[1],81% and 83%
same,Population Hoechst High Intensity Objects (%),[1],7% and 9%
same,Population Membrane Permeable-Phenotype (%),[1],3% and 2%
same,Population Mitochondria Different-Phenotype (%),[1],50% and 51%
same,Population Mitotic Cells (%),[1],61% and 34%
same,Population Normal (%),[1],92% and 90%
same,Population Pyknosed Nuclei (%),[1],13% and 14%
same,Population Tubulin-Different-Phenotype (%),[1],76% and 80%
same,Total Cell Count,[1],472 and 403
same,Population Apoptotic (%),[2],74% and 66%
same,Population Fragmented Nuclei (%),[2],1% and 2%
same,Population Healthy Nuclei (%),[2],77% and 83%
same,Population Hoechst High Intensity Objects (%),[2],10% and 12%
same,Population Membrane Permeable-Phenotype (%),[2],2% and 3%
same,Population Mitochondria Different-Phenotype (%),[2],69% and 65%
same,Population Mitotic Cells (%),[2],25% and 33%
same,Population Normal (%),[2],89% and 87%
same,Population Pyknosed Nuclei (%),[2],20% and 14%
same,Population Tubulin-Different-Phenotype (%),[2],96% and 94%
same,Total Cell Count,[2],313 and 412
same,Population Apoptotic (%),[3],48% and 66%
same,Population Fragmented Nuclei (%),[3],2% and 4%
same,Population Healthy Nuclei (%),[3],88% and 83%
same,Population Hoechst High Intensity Objects (%),[3],13% and 16%
same,Population Membrane Permeable-Phenotype (%),[3],1% and 2%
same,Population Mitochondria Different-Phenotype (%),[3],62% and 58%
same,Population Mitotic Cells (%),[3],51% and 33%
same,Population Normal (%),[3],86% and 83%
same,Population Pyknosed Nuclei (%),[3],8% and 12%
same,Population Tubulin-Different-Phenotype (%),[3],72% and 74%
same,Total Cell Count,[3],431 and 359
same,Population Apoptotic (%),[4],91% and 67%
same,Population Fragmented Nuclei (%),[4],3%
same,Population Healthy Nuclei (%),[4],82% and 87%
same,Population Hoechst High Intensity Objects (%),[4],15% and 21%
same,Population Membrane Permeable-Phenotype (%),[4],2%
same,Population Mitochondria Different-Phenotype (%),[4],81% and 75%
same,Population Normal (%),[4],84% and 78%
same,Population Pyknosed Nuclei (%),[4],14% and 8%
same,Population Tubulin-Different-Phenotype (%),[4],93% and 92%
same,Total Cell Count,[4],294 and 402
same,Population Apoptotic (%),[5],55% and 65%
same,Population Fragmented Nuclei (%),[5],1% and 5%
same,Population Healthy Nuclei (%),[5],91% and 84%
same,Population Hoechst High Intensity Objects (%),[5],14% and 17%
same,Population Membrane Permeable-Phenotype (%),[5],1% and 2%
same,Population Mitochondria Different-Phenotype (%),[5],71% and 68%
same,Population Mitotic Cells (%),[5],45% and 34%
same,Population Normal (%),[5],85% and 82%
same,Population Pyknosed Nuclei (%),[5],7% and 9%
same,Population Tubulin-Different-Phenotype (%),[5],75%
same,Total Cell Count,[5],317 and 304
same,Population Apoptotic (%),[6],92% and 82%
same,Population Fragmented Nuclei (%),[6],1% and 4%
same,Population Healthy Nuclei (%),[6],78% and 85%
same,Population Hoechst High Intensity Objects (%),[6],13% and 22%
same,Population Membrane Permeable-Phenotype (%),[6],3% and 1%
same,Population Mitochondria Different-Phenotype (%),[6],85% and 82%
same,Population Mitotic Cells (%),[6],7% and 17%
same,Population Normal (%),[6],86% and 77%
same,Population Pyknosed Nuclei (%),[6],19% and 9%
same,Population Tubulin-Different-Phenotype (%),[6],95% and 90%
same,Total Cell Count,[6],237 and 368
